Measured values taken from ChEMBL document CHEMBL3091443, “Synthesis of novel 7-substituted pyrido[2',3':4,5]furo[3,2-d]pyrimidin-4-amines and their N-aryl analogues and evaluation of their inhibitory activity against Ser/Thr kinases” (Bioorg Med Chem Lett, 2013).

What was measured:
[1] = Inhibition of pig brain CK1delta/epsilon using RRKHAAIGpSAYSITA as substrate after 30 mins by scintillation counting analysis; parameters: species or system Sus scrofa
How it was run: (§1)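 Compounds were screened first at 10 µM final; those giving under 50% inhibition were scored as IC50 >10 µM, and the rest were taken to IC50 determination (µM). Kinase activities were assayed in triplicate, with standard deviation of single data points typically below 10%. Assay procedures are cited to earlier reports.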

[2] = target: Dual specificity tyrosine-phosphorylation-regulated kinase 1A (Rattus norvegicus, UniProt Q63470); experiment: Inhibition of rat recombinant GST-tagged DYRK1A expressed in Escherichia coli using KKISGRLSPIMTEQ as substrate after 30 mins by scintillation counting analysis; how it was run: as §1
[3] = target: Dual specificity protein kinase CLK1 (Homo sapiens, UniProt P49759); experiment: Inhibition of human recombinant GST-tagged CLK1 expressed in Escherichia coli using GRSRSRSRSRSR as substrate; how it was run: as §1
[4] = target: Cyclin-dependent kinase 5/CDK5 activator 1 (Homo sapiens, UniProt Q00535); experiment: Inhibition of human recombinant CDK5/p25 using [gamma-33P]ATP as substrate after 30 mins by scintillation counting analysis; assay type: protein-complex assay; how it was run: as §1
[5] = target: Glycogen synthase kinase-3 (Sus scrofa, UniProt B2LUN4+I6LNT8); experiment: Inhibition of pig brain GSK3alpha/beta using YRRAAVPPSPSLSRHSSPHQpSEDEEE as substrate after 30 mins by scintillation counting analysis
How it was run: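 Screened first at 10 μM final; compounds giving under 50% inhibition at that level were recorded as IC50 >10 μM. Kinase activity was assayed in triplicate, and IC50 values are reported in μM.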

Cyclin-dependent kinase 5/CDK5 activator 1, sequence (Q00535 whole entry): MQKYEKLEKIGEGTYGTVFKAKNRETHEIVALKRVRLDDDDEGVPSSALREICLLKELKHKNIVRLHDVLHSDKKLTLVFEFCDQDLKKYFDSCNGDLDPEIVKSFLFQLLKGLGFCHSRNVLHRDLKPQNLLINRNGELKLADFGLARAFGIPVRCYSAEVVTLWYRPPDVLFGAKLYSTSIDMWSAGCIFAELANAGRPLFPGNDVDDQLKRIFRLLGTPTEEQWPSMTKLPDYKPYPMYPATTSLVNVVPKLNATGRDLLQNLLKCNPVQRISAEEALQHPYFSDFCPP
Cyclin-dependent kinase 5/CDK5 activator 1, sequence (Q15078 whole entry, further chain): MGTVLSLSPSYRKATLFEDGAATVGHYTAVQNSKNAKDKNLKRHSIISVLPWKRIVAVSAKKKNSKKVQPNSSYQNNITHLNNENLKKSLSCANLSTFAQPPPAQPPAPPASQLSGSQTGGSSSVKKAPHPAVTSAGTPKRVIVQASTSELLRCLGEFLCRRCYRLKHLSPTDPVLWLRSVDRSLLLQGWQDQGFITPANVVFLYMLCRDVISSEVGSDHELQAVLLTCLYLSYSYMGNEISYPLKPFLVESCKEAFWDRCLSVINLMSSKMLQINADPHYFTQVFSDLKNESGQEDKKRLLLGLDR
Dual specificity protein kinase CLK1, sequence (P49759 whole entry): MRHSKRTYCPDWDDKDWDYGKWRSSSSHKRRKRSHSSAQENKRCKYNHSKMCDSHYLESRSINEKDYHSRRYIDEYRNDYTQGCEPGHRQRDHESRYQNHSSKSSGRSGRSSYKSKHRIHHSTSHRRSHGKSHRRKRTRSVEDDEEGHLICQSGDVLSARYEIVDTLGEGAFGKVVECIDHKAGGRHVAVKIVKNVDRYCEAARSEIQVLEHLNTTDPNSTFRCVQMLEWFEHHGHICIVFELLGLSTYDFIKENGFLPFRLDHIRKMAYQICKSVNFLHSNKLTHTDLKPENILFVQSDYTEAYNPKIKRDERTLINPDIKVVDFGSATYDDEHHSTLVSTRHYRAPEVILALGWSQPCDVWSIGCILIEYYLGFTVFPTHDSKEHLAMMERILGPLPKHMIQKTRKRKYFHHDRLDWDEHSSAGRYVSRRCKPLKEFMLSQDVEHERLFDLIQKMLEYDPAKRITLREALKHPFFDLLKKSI

Structure (SMILES)	IC50 [1] [µM]	IC50 [2] [µM]	IC50 [3] [µM]	IC50 [4] [µM]	IC50 [5] [µM]
c1nc(Nc2ccc3c(c2)OCO3)c2oc3cc(-c4ccc5c(c4)OCO5)cnc3c2n1	> 10	> 10	> 10	> 10	> 10
Nc1ncnc2c1oc1cc(-c3cccc(Cl)c3)cnc12	> 10	> 10	1	> 10	> 10
Nc1ncnc2c1oc1cc(-c3ccc(Cl)c(Cl)c3)cnc12	> 10	> 10	> 10	> 10	> 10
Nc1ncnc2c1oc1cc(-c3ccc(Cl)cc3Cl)cnc12	> 10	0.6	0.049	> 10	> 10
Nc1ncnc2c1oc1cc(-c3ccc4c(c3)OCO4)cnc12	> 10	2.3	0.32	> 10	> 10
c1ccc(Nc2ncnc3c2oc2cc(-c4ccc5c(c4)OCO5)cnc23)cc1	> 10	> 10	> 10	> 10	> 10
Cc1ccc(Nc2ncnc3c2oc2cc(-c4ccc5c(c4)OCO5)cnc23)cc1	> 10	> 10	> 10	> 10	> 10
COc1ccc(Nc2ncnc3c2oc2cc(-c4ccc5c(c4)OCO5)cnc23)cc1	> 10	> 10	> 10	> 10	> 10
COc1ccc(Nc2ncnc3c2oc2cc(-c4ccc5c(c4)OCO5)cnc23)cc1OC	> 10	> 10	> 10	> 10	> 10
COc1cc(Nc2ncnc3c2oc2cc(-c4ccc5c(c4)OCO5)cnc23)cc(OC)c1OC	> 10	> 10	> 10	> 10	> 10
Clc1ccc(Nc2ncnc3c2oc2cc(-c4ccc5c(c4)OCO5)cnc23)cc1Cl	> 10	> 10	> 10	> 10	> 10
Clc1ccc(Nc2ncnc3c2oc2cc(-c4ccc5c(c4)OCO5)cnc23)cc1	> 10	> 10	> 10	> 10	> 10
Fc1ccc(Nc2ncnc3c2oc2cc(-c4ccc5c(c4)OCO5)cnc23)cc1Cl	> 10	> 10	> 10	> 10	> 10
Nc1ncnc2c1oc1cccnc12	> 10	> 10	> 10	> 10	> 10
c1ccc(Nc2ncnc3c2oc2cccnc23)cc1	> 10	> 10	> 10	> 10	> 10
COc1ccc(Nc2ncnc3c2oc2cccnc23)cc1	> 10	> 10	> 10	> 10	> 10
COc1ccc(Nc2ncnc3c2oc2cccnc23)cc1OC	> 10	> 10	> 10	> 10	> 10
COc1cc(Nc2ncnc3c2oc2cccnc23)cc(OC)c1	> 10	> 10	> 10	> 10	> 10
COc1cc(Nc2ncnc3c2oc2cccnc23)cc(OC)c1OC	> 10	> 10	> 10	> 10	> 10
c1cnc2c(c1)oc1c(Nc3ccc4c(c3)OCO4)ncnc12	> 10	> 10	> 10	> 10	> 10
C1=COc2cc(Nc3ncnc4c3oc3cccnc34)ccc2O1	> 10	> 10	> 10	> 10	> 10
Fc1ccc(Nc2ncnc3c2oc2cccnc23)cc1Cl	> 10	> 10	> 10	> 10	> 10
Fc1cc(Br)ccc1Nc1ncnc2c1oc1cccnc12	> 10	> 10	> 10	> 10	> 10
Nc1ncnc2c1oc1cc(-c3ccccc3)cnc12	> 10	3.1	0.69	> 10	> 10
Cc1ccc(-c2cnc3c(c2)oc2c(N)ncnc23)cc1	> 10	4.4	0.61	> 10	> 10
COc1ccc(-c2cnc3c(c2)oc2c(N)ncnc23)cc1	> 10	> 10	> 10	> 10	> 10
